# A selection: hits, their analogues and other compounds. The true share with any hit is near 1.2%.
# Runt-CBFb FRET – inhibitors of human RUNX1 Runt domain binding to CBFb. Q01196+Q13951. Cerulean-Runt/Venus-CBFb FRET ratio 530/480, 1 h. inhibition, % at 20 µM. hit rate 0.46% among 220,000;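 active = inhibition over about 50% at 20 µM in the single-dose screen, limit read from the data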;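 also: 0% = DMSO wells and 100% = excess unlabeled CBFb competitor control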
# Target sequence (Q01196 whole entry, looked up, the tested form may be a part): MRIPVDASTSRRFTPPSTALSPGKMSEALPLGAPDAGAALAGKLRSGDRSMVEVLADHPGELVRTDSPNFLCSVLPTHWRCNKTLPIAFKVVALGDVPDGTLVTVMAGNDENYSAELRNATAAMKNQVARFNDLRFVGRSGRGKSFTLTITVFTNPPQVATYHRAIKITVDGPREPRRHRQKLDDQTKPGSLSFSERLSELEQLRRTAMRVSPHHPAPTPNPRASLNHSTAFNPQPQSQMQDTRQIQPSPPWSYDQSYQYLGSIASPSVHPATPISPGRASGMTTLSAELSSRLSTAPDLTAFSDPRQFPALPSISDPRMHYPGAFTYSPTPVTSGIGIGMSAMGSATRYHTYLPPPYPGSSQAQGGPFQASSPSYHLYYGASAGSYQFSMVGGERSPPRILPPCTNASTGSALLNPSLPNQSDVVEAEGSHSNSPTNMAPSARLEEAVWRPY
# Target sequence (Q13951 whole entry, looked up, the tested form may be a part): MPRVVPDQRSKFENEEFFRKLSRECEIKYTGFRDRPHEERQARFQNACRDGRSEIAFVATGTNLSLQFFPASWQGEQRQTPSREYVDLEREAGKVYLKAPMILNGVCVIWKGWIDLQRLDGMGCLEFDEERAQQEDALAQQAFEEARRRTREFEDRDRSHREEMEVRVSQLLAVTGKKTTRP
#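 Reagent – Venus-CBFb binding partner, 100 nM · Assay system – Cerulean-tagged RUNX1 Runt domain (FRET donor) fusion protein · Input – 100 nM per protein · Incubation – two 1 h room-temperature incubations shielded from light · Measured by – FRET fluorescence · Medium – Tris buffer pH 7.5 with salts and BSA · Benchmarks – unlabeled CBFb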
# CaV13 ICDI inh – Primary screen for inhibitors of IQ motif and Ca2+-dependent inactivation inhibitor domain binding in CACNA1D, Förster resonance energy transfer in living cells, …; HEK cells, CFP/YFP FRET ICDI-IQ, plate reader, 10 min; percent FRET-ratio fall versus neutral wells; inhibition, % at 12.3 µM; hit rate 0.098% among 340,000;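 active = mean replicate inhibition of at least 30% and at least 1% of replicates passing that level; inconclusive = only one of the two criteria is met; inactive = neither criterion is met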;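 also: 0% = median of the neutral control wells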
# Runt-SMMHC FRET – blocks binding of human RUNX1 Runt domain to CBFb-SMMHC. Q01196+Q13951. Cerulean-Runt/Venus-CBFb-SMMHC FRET ratio 530/480, 1 h. inhibition, % at 20 µM. hit rate 0.74% among 220,000;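 active = mean inhibition across duplicate retests at 20 µM reaching about 50%, limit read from the data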;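 also: 0% = DMSO wells and 100% = wells with excess untagged CBFb-SMMHC; inhibitors lower the FRET ratio by blocking Runt binding to CBFb-SMMHC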
# RanGTP-Impb inh – inhibitors of RanGTP-importin-beta interaction, primary screen, biochemical, FRET, CFP-Ran, YFP-importin-beta, homogeneous | cell-free CFP-Ran/YFP-importin-beta FRET ratio | inhibition, % (concentration not given with the values) | hit rate 1.1% among 300,000 | AID 2216;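 active = more than half of the replicate wells show a fall in the fluorescence ratio signal beyond about 16%, limit read from the data, passing the limit was not always enough; inconclusive = exactly half of the replicate wells pass the set limit; inactive = fewer than half of replicates pass the limit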;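 also: 0% = DMSO wells and 100% = Ran loaded with GDP instead of GTP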
# RUNX1 CBFb TR – disrupts human RUNX1 Runt domain binding to CBFb | shares compounds with Runt-CBFb FRET | hit rate 20% among 480 | AID 1502 | TR-FRET RUNX1 Runt domain-CBFb binding | inhibition, % at 20 µM; in the data active = inhibition above about 40%
# * marks the source's active call; other numbers are inactive results; ? = inconclusive; / = no result shown.
SMILES,Runt-CBFb FRET,CaV13 ICDI inh,Runt-SMMHC FRET,RanGTP-Impb inh,RUNX1 CBFb TR
CN(c1nc2ccccc2nc1Cl)S(=O)(=O)c1ccccc1,/,-2,/,-2,/
Cc1c(Cc2ccccc2)sc(/N=C/c2c(O)ccc3ccccc23)c1C(N)=O,105*,/,63*,120*,29
CCOC(=O)c1c(NC(C)=O)sc2c1CCC(C=O)=C2Sc1ccccc1,53*,-10,32,1,-19
Cc1ccc(NC(=S)N(CCN(C)C)Cc2cccs2)c(C)c1,54*,-8,43,-1,23
CCCN(CC(=O)Nc1cc(Cl)ccc1Cl)C(=O)/C=C/c1ccco1,2,-5,3,-2,/
O=C(NC(=S)NCC1CCCO1)c1ccccc1[N+](=O)[O-] (centres undefined),-1,-4,-6,2,/
CNCc1ccccc1Sc1cc(O)ccc1O,52*,-3,44,/,-2
Cc1ccc2c(c1)sc(C)[n+]2CCCS(=O)(=O)[O-],58*,-1,50,1,29
N#C/C(=C\c1c(N2CCCCC2)nc2ccccn2c1=O)S(=O)(=O)c1ccccc1,-15,-20,-21,3,/
CN1CCc2cccc3c2[C@@H]1Cc1ccc(O)c(O)c1-3,86*,/,/,/,68*
COc1cccc(C(c2c(N)[nH]c(=S)[nH]c2=O)c2c(N)[nH]c(=S)[nH]c2=O)c1,51*,-20,19,1,56*
Cn1c(Cn2nnc3ccccc32)nnc1SCC(=O)Nc1nccs1,1,1,0,3,/
Cc1ccccc1NC(=O)N1CCN(S(=O)(=O)c2ccccc2)CC1,0,-5,0,0,/
NS(=O)(=O)c1ccc(NC(=S)NCc2ccccc2)cc1,52*,-18,28,5,6
O=C1NCCCC2c3c(cc(Br)c(O)c3Br)OC12N1CCCCC1 (centres undefined),50*,-5,47,3,63*
O=C(NCc1ccc2c(c1)OCO2)c1ccc(NC(=O)C2CCCO2)cc1 (centres undefined),0,-6,-2,-3,/
CN1/C(=C\C(=O)c2cccnc2)Sc2ccccc21,66*,-7,51*,10,14
COc1ccc(-c2noc(CCC(=O)N3CCC(C)CC3)n2)cc1,85*,-7,-2,0,-2
N=c1oc2cc(O)ccc2cc1C(=O)Nc1ccc(Cl)cc1,/,113*,/,170*,/
CC(C)(C)OC(=O)C[C@H]1C/C=C\C[C@H](CC(=O)NCCO)C(=O)NC[C@@H](c2ccccc2)OC1=O,/,-4,/,/,/
COc1ccc(-c2ncc(CN3CCC(CO)(Cc4cccc(OC)c4)CC3)cn2)cc1,8,-1,26,82*,/
CC1CC(C)CN(C(=O)c2ccc3c(c2NCCO)C(=O)c2ccccc2C3=O)C1 (centres undefined),-1,/,-1,0,/
Cc1cc(C)c(NC(=S)NCC2CCN(C(C)c3ccccc3)C2)c(C)c1 (centres undefined),54*,-17,45,5,36
CN1OC[C@@H]2CN(C(=O)CCc3ccccc3)[C@H](c3cccc(-c4ccccc4)c3)C[C@@H]21,/,-8,/,/,/
COc1ccc(N2CC(C(=O)N3CCN(c4ccccc4F)CC3)CC2=O)cc1 (centres undefined),/,-3,/,7,/
SMILES,Runt-CBFb FRET,CaV13 ICDI inh,Runt-SMMHC FRET,RanGTP-Impb inh,RUNX1 CBFb TR
Cc1ccc(C(=S)N2CCN(Cc3ccccc3)CC2)cc1,52*,-5,38,1,42*
N#C/C(=C/c1ccc(N2CCCCC2)o1)c1cccc(F)c1,6,-8,4,?,/
Cc1ccc(NS(=O)(=O)c2ccc(/C=C/C(=O)O)cc2)cc1Cl,0,-18,1,-5,/
COc1ccccc1N1C(=O)C=C(Sc2nc(C)cc(C)n2)C1=O,60*,-3,68*,-3,37
Cc1cccc(NC(=O)c2nc[nH]c2C(=O)N[C@@H](Cc2ccccc2)C(=O)OCc2ccccc2)c1,-1,-3,5,?,/
CC(=Nc1ccc(O)cc1)c1sc2ccccc2c1O,-22,/,-98,2,/
COc1cccc2cc(C(=O)N3CCN(C45CC6CC(CC(C6)C4)C5)CC3)c(=O)oc12,60*,/,90,53*,-4
c1ccc(C2CC(c3cccs3)=NN2c2ccccc2)cc1 (centres undefined),51*,-11,84*,12,39
O=C(NNc1c2ccccc2nc2ccccc12)c1ccc(O)cc1,52*,44*,58*,36*,-45
CC1CCN(S(=O)(=O)c2cn(CC(=O)Nc3ccc(C#N)cc3)cn2)CC1,/,-4,/,4,/
COCCn1c(Cc2ccccc2)nnc1SCc1ccc([N+](=O)[O-])cc1,-2,-4,0,-1,/
Oc1ccc(O)c(Cc2nc3ccccc3[nH]2)c1,53*,-4,5,-1,24
NC(=S)N/N=C/c1ccccc1OC(=O)c1cc2ccccc2oc1=O,/,-3,/,6,/
NS(=O)(=O)c1ccc(N/C=C\C(=O)c2ccc3ccccc3c2)cc1,50*,-2,-62,-3,44*
O=c1oc2c(-c3cccc(F)c3)cc(O)cc2s1,58*,-3,9,-1,23
O=C1Nc2ccccc2S/C1=C/NCc1ccccc1Cl,59*,-2,26,0,14
CSc1c2c([nH]c(=O)c1C#N)-c1ccccc1CC2,/,-5,/,/,/
Cn1nc(-c2ccc(Cl)cc2)c2cc(C(=O)N3CCN(c4ccccn4)CC3)sc21,-15,/,-16,-1,/
CC(OC(=O)CCN=C1NS(=O)(=O)c2ccccc21)C(=O)NCc1ccccc1 (centres undefined),/,-5,/,4,/
O=C(COC(=O)/C=C/c1cccs1)NC1CC1,-1,-6,4,-2,/
COc1ccc(S(=O)(=O)N(C(C)=O)c2ccc3oc(=O)sc3c2)cc1,67*,-4,58*,0,16
CCSc1ccc([C@@H]2[C@H]3C(=O)N(C)C(=O)[C@H]3[C@]3(C(=O)OC)CCCCN23)cc1,/,-11,/,/,/
CCOC(=O)c1cc(CC)sc1NC(=O)CSc1nc2ccccc2c(=O)n1Cc1ccco1,-1,-2,-1,-2,/
Cc1ccccc1Cn1cc(NC(=O)c2cc3nc(-c4ccco4)cc(C(F)(F)F)n3n2)cn1,-5,-5,-86,30*,/
COC(=O)CCC(=O)OC1(C)C(=O)C=C2C=C(C3CC3)N(Cc3ccc4c(c3)OCO4)C=C2C1=O (centres undefined),8,-11,2,-4,/
Cc1[nH]c2ccccc2c1C1=NNC(=Nc2ccc(F)cc2)SC1,53*,-19,47,/,-2
O=C(NNc1cc(N2CCOCC2)nc(N2CCOCC2)n1)c1ccc(Cl)c(Cl)c1,1,-11,3,134*,/

# Bioassay records deposited in PubChem BioAssay by several laboratories.
